ChEMBL document CHEMBL1255483, “Intra- and extracellular activities of dicloxacillin against Staphylococcus aureus in vivo and in vitro” (Antimicrob Agents Chemother, 2010)
Values after ≈ are worked out from the molar mass of the structure shown. Active and inactive are the calls of the source. The calls are words filed in the database; no cut-off is given here.

What was measured:
Staphylococcus aureus [1] = test: Bacteriostatic activity against Staphylococcus aureus ATCC 25923 infected in human THP-1 cells at MIC after 24 hrs; format: functional, organism-based
How it was run: (§1)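 Human THP-1 macrophages were infected with opsonized S. aureus at 4 bacteria per macrophage for 45 min. Non-phagocytized bacteria were removed by washing and a brief incubation in PBS with gentamicin 50 mg/liter. Cells were then incubated up to 24 h with DCX over a wide range of extracellular concentrations. The read-out was Δlog CFU per mg cell protein versus time zero (n = 3), with sigmoidal fitting and Cstatic by interpolation.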

[2] = Ratio of fCmax in NMRI mouse at 240 mg/kg administered every 6 hrs to MIC for Staphylococcus aureus E19977; format: functional
How it was run: (§2)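 Free Cmax/MIC was modelled, not measured. Single-dose subcutaneous plasma curves from NMRI mice were projected to the multiple-dose regimens. Free fraction came from a square-root fit of unbound fraction versus total concentration. Binding was measured by ultrafiltration of mouse plasma spiked with 10–400 mg/liter and held 1 h at 37°C. MIC was for strain E19977.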

Staphylococcus aureus [3] = test: Bacteriostatic activity against Staphylococcus aureus ATCC 25923 at MIC between 5 to 24 hrs; format: functional, organism-based
How it was run: (§3)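 Extracellular broth time- and concentration-kill test. The inoculum was ~10⁶ CFU/ml, exposed to a wide range of DCX concentrations, with CFU counted after 5 and 24 h. The read-out was Δlog CFU/ml versus time zero (mean ± SD, n = 3). A sigmoidal fit with slope 1 gave Emax and EC50. Cstatic was read by graphical interpolation as the concentration giving no change from the inoculum.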

Staphylococcus aureus [4] = test: Bacteriostatic activity against Staphylococcus aureus ATCC 25923 infected in human THP-1 cells at 10 times MIC after 5 hrs; format: functional, organism-based; how it was run: as §1
Staphylococcus aureus [5] = test: Antimicrobial activity against Staphylococcus aureus ATCC 25923 by broth microdilution method at pH 7.4
Mus musculus [6] = organism: Mus musculus; test: Protein binding in NMRI mouse at 90 mg/l by ultrafiltration; format: ADME, organism-based; conditions: in vivo
How it was run: (§4)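 Plasma binding was measured by ultrafiltration. EDTA blood from healthy mice, or from NMRI mice infected intraperitoneally for 6 h with E19977, was spiked with DCX at 10–400 mg/liter, with PBS controls. Samples were held 1 h at 37°C, then centrifuged through 30-kDa filters at 3,000 × g for 8 min at 37°C. Total and filtrate drug were measured by S. lutea bioassay.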

Staphylococcus aureus [7] = test: Bacteriostatic activity against Staphylococcus aureus ATCC 25923 after 24 hrs; format: functional; how it was run: as §3
Staphylococcus aureus [8] = test: Bacteriostatic activity against Staphylococcus aureus E19977 infected in human THP-1 cells at MIC after 5 hrs; format: functional, organism-based; how it was run: as §1
[9] = Ratio of fAUC (24 hrs) in NMRI mouse at 76 mg/kg administered every 2 hrs to MIC for Staphylococcus aureus E19977; format: functional
How it was run: (§5)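 Modeled free AUC over 24 h divided by the MIC, not measured directly. Single subcutaneous DCX doses were given to NMRI mice, and plasma was assayed by S. lutea bioassay. Noncompartmental analysis used trapezoidal mean points plus a fitted monoexponential extrapolated to 24 h. Free fraction came from a square-root fit to plasma ultrafiltration binding (10–400 mg/liter spike, 1 h, 37°C). The MIC was measured by broth microdilution at pH 7.4.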

[10] = fT>MIC in Staphylococcus aureus E19977 infected NMRI mouse at 200 mg/kg administered every 6 hrs; format: functional
How it was run: (§6)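 Calculated percentage of 24 h at steady state that free plasma DCX exceeds the strain MIC (microdilution, pH 7.4). Concentrations were simulated from single subcutaneous dose plasma curves in NMRI mice (S. lutea bioassay), adjusted with a square-root model of concentration-dependent free fraction from ultrafiltration. The regimen was dosed subcutaneously in mice infected intraperitoneally with 10^7.4 CFU, and peritoneal CFU were read after 24 h of therapy.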

Staphylococcus aureus [11] = test: Bactericidal activity against Staphylococcus aureus ATCC 25923 infected in human THP1 cells assessed as log reduction in bacterial count at 100 times MIC after 24 hrs by time-kill assay; format: functional, THP-1
How it was run: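 Intracellular model in THP-1 macrophages: opsonized S. aureus was added at 4 bacteria per macrophage for 45 min. Non-phagocytized bacteria were removed by washing and brief PBS incubation with gentamicin (50 mg/liter). Cells were then incubated up to 24 h with a wide range of extracellular dicloxacillin concentrations. Result is change in log₁₀ CFU per mg cell protein from time zero. n = 3.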

Mus musculus [12] = organism: Mus musculus; test: Protein binding in NMRI mouse at 400 mg/l by ultrafiltration; format: ADME, organism-based; conditions: in vivo; how it was run: as §4
Mus musculus [13] = organism: Mus musculus; test: Protein binding in NMRI mouse at 270 mg/l by ultrafiltration; format: ADME, organism-based; conditions: in vivo; how it was run: as §4
Mus musculus [14] = organism: Mus musculus; test: Protein binding in NMRI mouse at 60 mg/l by ultrafiltration; format: ADME, organism-based; conditions: in vivo; how it was run: as §4
[15] = Ratio of fAUC (24 hrs) in NMRI mouse at 80 mg/kg administered every 8 hrs to MIC for Staphylococcus aureus E19977; format: functional; how it was run: as §5
Mus musculus [16] = organism: Mus musculus; test: Protein binding in NMRI mouse at 180 mg/l by ultrafiltration; format: ADME, organism-based; conditions: in vivo; how it was run: as §4
[17] = fT>MIC in Staphylococcus aureus E19977 infected NMRI mouse at 240 mg/kg administered every 6 hrs; format: functional; how it was run: as §6
Staphylococcus aureus [18] = test: Antimicrobial activity against Staphylococcus aureus ATCC 25923 after 24 hrs; format: functional, organism-based; conditions: ATCC 25923, 24 h; how it was run: as §3
[19] = Ratio of fAUC (24 hrs) in NMRI mouse at 120 mg/kg administered every 24 hrs to MIC for Staphylococcus aureus E19977; format: functional
How it was run: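 Free-drug AUC24/MIC was modelled for repeated subcutaneous regimens. Single-dose NMRI plasma concentration-time curves were combined with the best-fitting square-root expression for the concentration-dependent free fraction. The result was divided by the E19977 MIC.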

[20] = Ratio of fAUC (24 hrs) in NMRI mouse at 80 mg/kg administered every 3 hrs to MIC for Staphylococcus aureus E19977
Staphylococcus aureus [21] = test: Antimicrobial activity against Staphylococcus aureus ATCC 25923 infected in human THP-1 cells after 24 hrs; format: functional, organism-based; conditions: ATCC 25923, THP-1, 24 h; how it was run: as §1
[22] = Cmax in NMRI mouse at 60 mg/kg, sc; format: ADME, organism-based; set-up: dose 60 mg/kg, route subcutaneous; conditions: in vivo
How it was run: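 Single subcutaneous dicloxacillin doses were given to NMRI mice. EDTA plasma was assayed by microbiological bioassay with S. lutea ATCC 9391 (detection limit 1.5 mg/liter, linear to 100 mg/liter, CV ~5%). Cmax was obtained by noncompartmental analysis.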

Staphylococcus aureus [23] = test: Bactericidal activity against Staphylococcus aureus ATCC 25923 assessed as log reduction in bacterial count at 100 times MIC after 5 hrs by time-kill assay; format: functional
How it was run: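 Broth time-kill: MSSA at 10⁶ CFU/ml exposed to a wide range of dicloxacillin concentrations. CFU counted after 5 and 24 h and expressed as change in log₁₀ CFU/ml from time zero. Multiples refer to the MIC by CLSI microdilution at pH 7.4. n = 3.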

[24] = Ratio of fCmax in NMRI mouse at 200 mg/kg administered every 6 hrs to MIC for Staphylococcus aureus E19977; format: functional; how it was run: as §2
Staphylococcus aureus [25] = test: Bactericidal activity against Staphylococcus aureus E19977 infected in human THP-1 cells assessed as log change in bacterial count after 24 hrs; format: functional; how it was run: as §1

Cc1onc(-c2c(Cl)cccc2Cl)c1C(=O)N[C@@H]1C(=O)N2[C@@H]1SC(C)(C)[C@@H]2C(=O)O [DICLOXACILLIN]
Activity (Staphylococcus aureus [1]): Active
Ratio [2]: 136.18
Activity (Staphylococcus aureus [3]): Active
Activity (Staphylococcus aureus [4]): Active
MIC (Staphylococcus aureus [5]): 0.125 µg/mL (≈ 0.266 µM)
Activity (Mus musculus [6]): 88.7%
Activity (Staphylococcus aureus [7]): 0.07 mg/L
Activity (Staphylococcus aureus [8]): Active
fAUC/MIC [9]: 227.43 h
fT>MIC [10]: 57.5%
FC (Staphylococcus aureus [11]): <1
Activity (Mus musculus [12]): 83.7%
Activity (Mus musculus [13]): 84.9%
Activity (Mus musculus [14]): 89.5%
fAUC/MIC [15]: 63.49 h
Activity (Mus musculus [16]): 87.2%
fT>MIC [17]: 65.28%
EC50 (Staphylococcus aureus [18]): 0.06 µg/mL (≈ 0.128 µM)
fAUC/MIC [19]: 43.95 h
fAUC/MIC [20]: 168.69 h
EC50 (Staphylococcus aureus [21]): 0.04 µg/mL (≈ 0.085 µM)
Cmax [22]: 90.1 µg/mL
FC (Staphylococcus aureus [23]): <1
Ratio [24]: 101.92
Emax (Staphylococcus aureus [25]): -1.01 deltalog10CFU/ml
